The nature of series [1]: Permeability of the compound at pH 7.4 after 4 hrs by PAMPA. Format: ADME. Conditions: read-out: permeability. The gist of the method: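 Passive membrane permeability was measured by PAMPA at pH 7.4. The effective permeability coefficient Pe is reported in 10^-6 cm/sec.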
(PAMPA measures passive passage across an artificial lipid membrane.)

Series [2] has as its target T1, 3',5'-cyclic-AMP phosphodiesterase 4B (Homo sapiens, UniProt Q07343). Description: Inhibition of human recombinant PDE4B (152 to 564 amino acids) using cAMP as substrate after 30 mins by plate reader analysis.
Series [3] can be described thus: Octanol-phosphate buffer partition coefficient, log D of the compound at pH 7.4 after 12 hrs by shake flask method. Type of series: physicochemical.
The nature of series [4]: Antiinflammatory activity in Balb/c mouse splenocytes assessed as LPS-induced TNF-alpha production after 18 to 24 hrs by AlphaLISA. Type of series: functional, cell-based. Conditions: Splenocyte. For orientation: In Alpha technology, singlet oxygen from a donor bead excites a nearby acceptor bead.
For series [5], the system named is Mus musculus. The experiment in a line: Antiinflammatory activity in ip dosed BALB/c mouse assessed as inhibition of LPS-induced pulmonary neutrophilia administered 30 mins prior to LPS challenge measured after 4 to 5 hrs. Format: functional. As to conditions: for ED50: read-out: ID50 (the source's name).
Series [6] deals with T1, 3',5'-cyclic-AMP phosphodiesterase 4B. The experiment in a line: Inhibition of human recombinant PDE4B (152 to 564) using cAMP as substrate at 10 uM after 30 mins by plate reader analysis.

A word on the IC50: it is the concentration needed to halve the response being measured. As a reminder, the logD is lipophilicity at a set pH, counting ionised and neutral species. Low readings indicate lower lipophilicity, high ones higher lipophilicity. The term inhibition denotes the share of the control response that was lost under treatment.

Active and inactive are the calls of the source. The calls are words filed in the database; no cut-off is given here.

T1 sequence (Q07343 whole entry, the tested form may be a part): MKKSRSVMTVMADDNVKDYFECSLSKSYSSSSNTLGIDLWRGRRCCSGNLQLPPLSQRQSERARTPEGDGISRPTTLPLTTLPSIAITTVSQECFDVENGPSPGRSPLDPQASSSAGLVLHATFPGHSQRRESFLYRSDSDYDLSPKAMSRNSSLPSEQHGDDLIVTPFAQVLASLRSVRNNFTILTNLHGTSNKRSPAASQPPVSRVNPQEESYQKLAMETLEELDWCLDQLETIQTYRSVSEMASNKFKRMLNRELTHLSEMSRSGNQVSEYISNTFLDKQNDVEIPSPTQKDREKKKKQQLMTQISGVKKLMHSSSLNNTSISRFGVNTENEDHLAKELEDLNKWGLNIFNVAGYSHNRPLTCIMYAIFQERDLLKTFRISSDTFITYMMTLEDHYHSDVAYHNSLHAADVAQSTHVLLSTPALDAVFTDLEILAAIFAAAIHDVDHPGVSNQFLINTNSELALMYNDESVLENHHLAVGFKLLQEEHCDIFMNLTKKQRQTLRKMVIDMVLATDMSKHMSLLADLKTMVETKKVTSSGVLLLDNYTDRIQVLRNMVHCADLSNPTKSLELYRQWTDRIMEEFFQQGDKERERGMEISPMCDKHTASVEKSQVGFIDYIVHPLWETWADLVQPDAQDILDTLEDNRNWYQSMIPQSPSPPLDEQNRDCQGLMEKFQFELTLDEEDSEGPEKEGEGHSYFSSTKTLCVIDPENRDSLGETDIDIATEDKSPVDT

With `O=C(O)Cc1ccc(Nc2nc(-c3ccccc3)nc3c2CCS(=O)(=O)C3)cc1`, the Papp at 4 h in series [1] is less than 2 ×10⁻⁶ cm/s. In addition, the IC50 in series [2] is 28 nM; in series [4] it was more than 10000 nM. Also, the logD at 12 h in series [3] was -0.45.

For the compound `O=C(O)CN1CCN(c2nc(-c3ccccc3)nc3c2CS(=O)(=O)C3)CC1`, in series [2], the IC50 was 5000 nM.

With `O=C(Cc1ccc(Nc2nc(-c3ccccc3)nc3c2S(=O)(=O)CCC3)cc1)Nc1ccccc1`, the IC50 in series [2] worked out at 43 nM; in series [4] it was 18 nM.

Turning to `O=C(O)Cc1ccc(Nc2nc(-c3ccccc3)nc3c2SCCC3)cc1`, the Papp at 4 h in series [1] stood at 15.5 ×10⁻⁶ cm/s. The IC50 is 29 nM in series [2] and 90 nM in series [4]. Also, in series [3], the logD at 12 h came out at 1.4.

With `O=C(O)Cc1ccc(Nc2nc(-c3ccccc3)nc3c2S(=O)(=O)CCC3)cc1`, the Papp at 4 h in series [1] came out at 5.8 ×10⁻⁶ cm/s. Further, the figures for the half-maximal inhibitory concentration (IC50) in series [2] and in series [4] were 25 nM and 390 nM, respectively. Besides, the logD at 12 h in series [3] worked out at 0.43.

`O=C(O)Cc1ccc(Nc2nc(-c3ccccc3)nc3ccccc23)cc1`: the IC50 in series [2] amounted to 480 nM.

As for `O=C(O)Cc1ccc(Nc2nc(-c3ccccc3)nc3sccc23)cc1`, the half-maximal inhibitory concentration (IC50) in series [2] turned out to be 230 nM.

For `O=C(Nc1c(Cl)cncc1Cl)c1ccc(OC(F)F)c(OCC2CC2)c1` [ROFLUMILAST], the IC50 in series [4] was determined as 1.2 nM.

On to `O=C(O)Cc1ccc(Nc2nc(-c3ccccc3)nc3c2S(=O)(=O)CC3)cc1`, for which the IC50 in series [2] was 280 nM; in series [4] it was more than 10000 nM.

For the compound `CCCCNC(=O)Cc1ccc(Nc2nc(-c3ccccc3)nc3c2S(=O)(=O)CCC3)cc1`, in series [5], the ED50 amounted to 23 mg/kg. Besides, the figures for the IC50 in series [2] and in series [4] were 22 nM and 13 nM, respectively.

In the case of `CNC(=O)Cc1ccc(Nc2nc(-c3ccccc3)nc3c2S(=O)(=O)CCC3)cc1`, the IC50 worked out at 27 nM in series [2] and 35 nM in series [4].

For `O=C(O)Cc1ccc(Nc2nc(-c3ccccc3)nc3c2CCC3)cc1`, in series [2], the half-inhibitory concentration (IC50) came to 610 nM.

As to `CC(C)(C)CNC(=O)Cc1ccc(Nc2nc(-c3ccccc3)nc3c2S(=O)(=O)CCC3)cc1`, the outcome in series [5] was inactive. Also, the IC50 stood at 4.7 nM in series [2] and 0.8 nM in series [4].

Take `CCCNC(=O)Cc1ccc(Nc2nc(-c3ccccc3)nc3c2S(=O)(=O)CCC3)cc1`: the ED50 in series [5] came out at 18 mg/kg. Besides, the IC50 turned out to be 7.5 nM in series [2] and 9.8 nM in series [4].

On to `O=C(O)CN1CCC(Nc2nc(-c3ccccc3)nc3c2CS(=O)(=O)C3)CC1`, for which, in series [2], the IC50 worked out at 3000 nM.

As to `CN(C)C(=O)Cc1ccc(Nc2nc(-c3ccccc3)nc3c2S(=O)(=O)CCC3)cc1`, the IC50 in series [2] is 33 nM; in series [4], 17 nM.

Turning to `O=C(O)Cc1ccc(Nc2nc(-c3ccccc3)nc3c2CCCCC3)cc1`, the inhibition in series [6] was 35%.

With `O=C(O)Cc1ccc(Nc2nc(-c3ccccc3)nc3ncccc23)cc1`, in series [6], the inhibition is 14%.

`O=C(O)Cc1ccc(Nc2nc(-c3ccccc3)nc3c2CCCC3)cc1`: in series [2], the IC50 was 430 nM.

Take `O=C(O)CC1CCN(c2nc(-c3ccccc3)nc3c2CS(=O)(=O)C3)CC1`: the concentration for half-maximal inhibition (IC50) in series [2] is 190 nM.

For the compound `CC(C)CNC(=O)Cc1ccc(Nc2nc(-c3ccccc3)nc3c2S(=O)(=O)CCC3)cc1`, the IC50 in series [2] is 6.6 nM; in series [4] it was 4.7 nM.

In the case of `O=C(O)CC1CCN(c2nc(-c3ccccc3)nc3c2CSC3)CC1`, the IC50 in series [2] worked out at 150 nM.

On to `O=C(O)Cc1ccc(Nc2nc(-c3ccccc3)nc3c2COC3)cc1`, for which the IC50 in series [2] amounted to 2200 nM.

Take `O=C(O)Cc1ccc(Nc2nc(-c3ccccc3)nc3c2CS(=O)(=O)C3)cc1`: the Papp at 4 h in series [1] is less than 2 ×10⁻⁶ cm/s. Also, the results for the IC50 in series [2] and in series [4] were 140 nM and 970 nM, respectively. In series [3], this compound came in with a logD at 12 h of 0.016.

For the compound `O=C(O)CCc1ccc(Nc2nc(-c3ccccc3)nc3c2CS(=O)(=O)C3)cc1`, the IC50 in series [2] was determined as 800 nM.

Turning to `NC(=O)Cc1ccc(Nc2nc(-c3ccccc3)nc3c2S(=O)(=O)CCC3)cc1`, the Papp at 4 h in series [1] is more than 50 ×10⁻⁶ cm/s. Moreover, the IC50 in series [2] is 16 nM; in series [4] it was 8.5 nM. Also, in series [3], the logD at 12 h was 2.9.

For the compound `O=C(O)Cc1ccc(Nc2nc(-c3ccccc3)nc3c2CSC3)cc1`, in series [1], the Papp at 4 h is 13.3 ×10⁻⁶ cm/s. Further, the IC50 turned out to be 29 nM in series [2] and 220 nM in series [4]. In series [3], this compound had a logD at 12 h of 1.3.

Turning to `CC(C)(C)NC(=O)Cc1ccc(Nc2nc(-c3ccccc3)nc3c2S(=O)(=O)CCC3)cc1`, the IC50 was determined as 11 nM in series [2] and 8.5 nM in series [4].

Consider `O=C(O)Cc1cccc(Nc2nc(-c3ccccc3)nc3c2CS(=O)(=O)C3)c1`, for which the half-maximal inhibitory concentration (IC50) in series [2] was found to be 2500 nM.

As for `O=C(O)Cc1ccc(Nc2nc(-c3ccccc3)nc3c2CS(=O)(=O)CC3)cc1`, the IC50 in series [2] was 7900 nM.

These data come from ChEMBL document CHEMBL2385052, “Identification of the fused bicyclic 4-amino-2-phenylpyrimidine derivatives as novel and potent PDE4 inhibitors” (Bioorg Med Chem Lett, 2013).
